Among the data in ChEMBL document CHEMBL1139963, “Boswellic acids and glucosamine show synergistic effect in preclinical anti-inflammatory study in rats” (2007) are inhibition in vivo and Activity values, retold here.

Assay [1] deals with Rattus norvegicus. Briefly: Antiinflammatory activity against carrageenan-induced paw edema in Wistar rat assessed as reduction of paw edema at 250 mg/kg after 3 hrs relative to control. It counts as functional. Put shortly:
(§1)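 Rats, five per group, were dosed orally with suspensions in 2% gum acacia. After 45 min, freshly prepared 10 mg/ml carrageenan was injected subplantar into the left hind paw, with saline in the contralateral paw. Paw volume was measured by volume differential meter immediately and hourly to 4 h. Percent protection was calculated versus control. Data are means ± SE, analysed by Student's t-test.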

The test system of assay [2] is Rattus norvegicus. The experiment in a line: Antiinflammatory activity against carrageenan-induced paw edema in Wistar rat assessed as reduction of paw edema at 250 mg/kg after 4 hrs relative to control. Type of assay: functional. Put shortly:
as §1
(In the carrageenan paw model, swelling and tenderness develop within hours.)

The test system of assay [3] is Rattus norvegicus. The experiment in a line: Antiarthritic activity against Mycobacterium tuberculosis-induced rat arthritic model assessed as inhibition of chronic phase inflammation at 250 mg/kg relative to control. Type of assay: functional. Put shortly: (§2)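 Adjuvant arthritis in rats, five per group. A 5 mg/ml suspension of heat-killed Mycobacterium tuberculosis in liquid paraffin was injected subplantar into the left hind foot. Oral dosing ran from one day before immunization to day 13. Paw volume was measured on alternate days, and percent change was calculated versus the vehicle control. The chronic phase begins after day 8. Data are means ± SE, analysed by Student's t-test.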

Assay [4] relates to Rattus norvegicus. The experiment in a line: Antiinflammatory activity against carrageenan-induced paw edema in Wistar rat assessed as reduction of paw edema at 250 mg/kg relative to control. It counts as functional, organism-based. Also on record: dose 250 mg/kg. Put shortly:
as §1

Assay [5] relates to Rattus norvegicus. The experiment in a line: Antiarthritic activity against Mycobacterium tuberculosis-induced rat arthritic model at 250 mg/kg relative to control. It counts as functional, organism-based. Also on record: dose 250 mg/kg. The essentials: as §2
Assay [6] relates to Rattus norvegicus. Briefly: Antiinflammatory activity against carrageenan-induced paw edema in Wistar rat assessed as reduction of paw edema at 100 mg/kg relative to control. It counts as functional. Further details: scale not given: the % may be the effect or the level left. Put shortly: as §1
Assay [7] concerns Rattus norvegicus. The experiment in a line: Antiarthritic activity against Mycobacterium tuberculosis-induced rat arthritic model assessed as inhibition of acute phase inflammation at 100 mg/kg relative to control. Type of assay: functional, organism-based. Also on record: dose 100 mg/kg. Put shortly:
as §2

Assay [8] deals with Rattus norvegicus. The experiment in a line: Antiarthritic activity against Mycobacterium tuberculosis-induced rat arthritic model assessed as inhibition of chronic phase inflammation at 100 mg/kg relative to control. Type of assay: functional, organism-based. Also on record: dose 100 mg/kg. The essentials: as §2

By inhibition in vivo is commonly meant the percentage by which the read-out fell short of the control.

SMILES strings stand for the structures. Activity calls are given as the source filed them. No cut-off for these calls is given here.

Turning to `C[C@H]1[C@H](C)CC[C@]2(C)CC[C@]3(C)C(=CC[C@@H]4[C@@]5(C)CC[C@@H](O)[C@](C)(C(=O)O)[C@@H]5CC[C@]43C)[C@H]12` [BOSWELLIC ACID], the results for the inhibition in vivo at 250 mg/kg in the assay on Rattus norvegicus [1], with Rattus norvegicus [2] and in the assay with Rattus norvegicus [3] were 28.6%, 25.8% and 36.4%, respectively.
On to `CC1(C)CC[C@]2(C)CC[C@]3(C)C(=CC[C@@H]4[C@@]5(C)CC[C@@H](O)[C@](C)(C(=O)O)[C@@H]5CC[C@]43C)[C@@H]2C1`, for which the inhibition in vivo at 250 mg/kg in the assay on Rattus norvegicus [1] turned out to be 28.6%; with Rattus norvegicus [2], 25.8%; in the assay with Rattus norvegicus [3], 36.4%.
Regarding `C[C@H]1[C@H](C)CC[C@]2(C)CC[C@]3(C)C(=CC(=O)[C@@H]4[C@@]5(C)CC[C@@H](O)[C@](C)(C(=O)O)[C@@H]5CC[C@]43C)[C@H]12`, the outcome in the assay on Rattus norvegicus [4] and with Rattus norvegicus [5] was Active.
Consider `N[C@@H]1[C@@H](O)[C@H](O)[C@@H](CO)O[C@H]1O` [GLUCOSAMINE], for which the inhibition in vivo at 250 mg/kg was 15.2% in the assay with Rattus norvegicus [1], 16.1% with Rattus norvegicus [2] and 21.6% in the assay on Rattus norvegicus [3].
With `CC(C)Cc1ccc([C@H](C)C(=O)O)cc1` [DEXIBUPROFEN], the Activity in the assay with Rattus norvegicus [6] is reported as 55.64%. For the same molecule, the result in the assay with Rattus norvegicus [7] and with Rattus norvegicus [8] was Active.
